# From ChEMBL document CHEMBL1126804, “Mammalian topoisomerase II inhibitory activity of 1-cyclopropyl-6,8- difluoro-1,4-dihydro-7-(2,6-dimethyl-4-pyridinyl)-4-oxo-3-quinolinecarb oxylic acid and related derivatives” (J Med Chem, 1993)
# Test system: P388
# Experiment: In vitro cytotoxicity against P388 murine leukemia cells in culture in a clonogenic assay after 1 hour exposure to drug
# Assay type: functional, cell-based
# Settings: Mus musculus, P388, 1 h
row,Structure (SMILES),IC50
1,COc1cc([C@@H]2c3cc4c(cc3[C@@H](O[C@@H]3O[C@@H]5CO[C@@H](C)O[C@H]5[C@H](O)[C@H]3O)[C@H]3COC(=O)[C@H]23)OCO4)cc(OC)c1O [ETOPOSIDE],0.3 µM
2,Cc1cc(-c2c(F)cc3c(=O)c(C(=O)O)cn(C4CC4)c3c2F)cc(C)n1 [WIN-57294],29 µM

# Target: DNA topoisomerase II (Homo sapiens, UniProt P11388+Q02880)
# Experiment: Tested for inhibition of topoisomerase II isolated from HeLa cells by DNA-cleavage assay
# Settings: not given
# Summary of the method: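 HeLa topo II purified from late-log suspension cultures. Reactions were assembled at 4 °C in 50 mM Tris-Cl pH 7.9, 44 mM NaCl, 10 mM MgCl2, 0.5 mM ATP, 3'-32P-end-labeled pBR322 and 10 units enzyme, then run 20 min at 37 °C. SDS/KCl precipitation captured covalent complex, counted by scintillation.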
row,EC50,Structure (SMILES)
1,340 µM,NC1CCN(c2c(F)cc3c(=O)c(C(=O)O)cn(C4CC4)c3c2F)C1 (centres undefined)
2,> 220 µM,Cc1cc(-c2c(F)cc3c(=O)c(C(=O)O)c(-c4ccccc4)n(C4CC4)c3c2F)cc(C)n1
3,> 530 µM,Cc1cc(-c2c(F)cc3c(=O)c(C(=O)O)cn(CCF)c3c2F)cc(C)n1
4,52 µM,O=C(O)c1cn(C2CC2)c2c(F)c(-c3cccnc3)c(F)cc2c1=O
5,> 430 µM,Cc1cc(-c2c(F)cc3c(=O)c(C(=O)O)cn(-c4ccc(F)cc4)c3c2F)cc(C)n1
6,6.2 µM,Cc1cc(-c2c(F)c(N)c3c(=O)c(C(=O)O)cn(C4CC4)c3c2F)cc(C)n1
7,17 µM,Cc1cc(-c2c(F)cc3c(=O)ccn(C4CC4)c3c2F)cc(C)n1
8,74 µM,Cc1cc(-c2c(F)cc3c(=O)c(C(=O)[O-])cn(C(C)(C)C)c3c2F)cc(C)n1.[Na+]
9,17 µM,O=C(O)c1cn(C2CC2)c2c(F)c(-c3ccncc3)c(F)cc2c1=O
10,13 µM,Cc1cc(-c2c(F)c(F)c3c(=O)c(C(=O)O)cn(C4CC4)c3c2F)cc(C)n1
11,150 µM,CN1CCN(c2c(F)cc3c(=O)c(C(=O)O)cn(C4CC4)c3c2F)CC1
12,> 140 µM,Cc1cc(-c2c(F)cc3c(=O)c(C(=O)O)csc3c2F)cc(C)n1.Cl
13,> 300 µM,Cc1cc(-c2c(F)cc3c(O)c(C(=O)O)cnc3c2F)cc(C)n1
14,16 µM,Cc1cc(-c2c(F)cc3c(=O)cc(C)n(C4CC4)c3c2F)cc(C)n1
15,110 µM,CCn1cc(C(=O)O)c(=O)c2cc(F)c(-c3cc(C)nc(C)c3)c(F)c21
16,> 420 µM,Cc1cc(-c2c(F)c(Sc3ccccc3)c3c(=O)c(C(=O)O)cn(C4CC4)c3c2F)cc(C)n1
17,1.2 µM,O=C(O)c1cn(C2CC2)c2c(F)c(-c3ccc(O)cc3)c(F)cc2c1=O
18,> 260 µM,Cc1cc(-c2c(F)cc3c(=O)c(C(=O)O)c(C)n(C4CC4)c3c2F)cc(C)n1
19,16 µM,Cc1cc(-c2c(F)cc3c(=O)c(C(=O)O)cn(C4CC4)c3c2F)ccn1
20,53 µM,Cc1ccc(-c2c(F)cc3c(=O)c(C(=O)O)cn(C4CC4)c3c2F)c(C)n1
21,> 240 µM,Cc1cc(-c2c(F)cc3c(=O)cc(-c4ccccc4)n(C4CC4)c3c2F)cc(C)n1
22,7.6 µM,Cc1cc(-c2c(F)cc3c(=O)c(C(=O)O)cn(C4CC4)c3c2F)cc(C)n1 [WIN-57294]
